According to ChEMBL document CHEMBL4152306, “Synthesis and biological evaluation of new coumarins bearing 2,4-diaminothiazole-5-carbonyl moiety” (Eur J Med Chem, 2018):
Converted amounts (≈) assume the structure as drawn.

How the values were obtained:
MCF7 [1] = assay: Cytotoxicity against human MCF7 cells assessed as inhibition of cell proliferation after 48 hrs by MTT assay; type: functional, cell-based; details: MCF7, 48 h
Method in brief: (§1)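 Cells seeded at 8 × 10³ per well in complete medium, incubated overnight at 37°C, 5% CO2, then exposed to a range of compound concentrations (DMSO solutions; 0.1% DMSO negative control, etoposide positive control) for 48 h at 37°C. Viability by MTT, absorbance 570 nm. IC50 from dose-response curves, mean ± SE of at least three independent experiments.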

HepG2 = assay: Cytotoxicity against human HepG2 cells assessed as inhibition of cell proliferation after 48 hrs by MTT assay; type: functional, cell-based; details: HepG2, 48 h; method in brief: as §1
SW480 = assay: Cytotoxicity against human SW480 cells assessed as inhibition of cell proliferation after 48 hrs by MTT assay; type: functional, cell-based; details: SW480, 48 h; method in brief: as §1
MCF7 [2] = assay: Induction of apoptosis in human MCF7 cells after 48 hrs by Annexin-V-FITC/propidium iodide staining based flow cytometry; type: functional, cell-based
Method in brief: (§2)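 MCF-7 cells seeded in 6-well plates, incubated overnight at 37 °C, 5% CO2, treated 48 h; untreated cells as negative control, etoposide as standard. Cells trypsinized, PBS-washed twice, pelleted at 1200 rpm, resuspended in 500 µl binding buffer with 5 µl each Annexin V-FITC and PI, 5–15 min at room temperature in dark, then flow cytometry.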

MCF7 [3] = assay: Induction of apoptosis in human MCF7 cells assessed as live cells at IC50 after 48 hrs by Annexin-V-FITC/propidium iodide staining based flow cytometry (reference value: 70.5%); type: functional; method in brief: as §2
MCF7 [4] = assay: Induction of apoptosis in human MCF7 cells assessed as early apoptotic cells at IC50 after 48 hrs by Annexin-V-FITC/propidium iodide staining based flow cytometry (reference value: 8.16%); type: functional; method in brief: as §2
MCF7 [5] = assay: Induction of apoptosis in human MCF7 cells assessed as late apoptotic cells at IC50 after 48 hrs by Annexin-V-FITC/propidium iodide staining based flow cytometry (reference value: 15.6%); type: functional; method in brief: as §2
MCF7 [6] = assay: Induction of apoptosis in human MCF7 cells assessed as necrotic cells at IC50 after 48 hrs by Annexin-V-FITC/propidium iodide staining based flow cytometry (reference value: 5.79%); type: functional; method in brief: as §2
MCF7 [7] = assay: Induction of apoptosis in human MCF7 cells assessed as live cells at 7.5 ug/ml after 48 hrs by Annexin-V-FITC/propidium iodide staining based flow cytometry (reference value: 70.5%); type: functional; method in brief: as §2
MCF7 [8] = assay: Induction of apoptosis in human MCF7 cells assessed as early apoptotic cells at 7.5 ug/ml after 48 hrs by Annexin-V-FITC/propidium iodide staining based flow cytometry (reference value: 8.16%); type: functional; method in brief: as §2
MCF7 [9] = assay: Induction of apoptosis in human MCF7 cells assessed as late apoptotic cells at 7.5 ug/ml after 48 hrs by Annexin-V-FITC/propidium iodide staining based flow cytometry (reference value: 15.6%); type: functional; method in brief: as §2
MCF7 [10] = assay: Induction of apoptosis in human MCF7 cells assessed as necrotic cells at 7.5 ug/ml after 48 hrs by Annexin-V-FITC/propidium iodide staining based flow cytometry (reference value: 5.79%); type: functional; method in brief: as §2
MCF7 [11] = assay: Induction of apoptosis in human MCF7 cells assessed as live cells at 11.2 ug/ml after 48 hrs by Annexin-V-FITC/propidium iodide staining based flow cytometry (reference value: 70.5%); type: functional; method in brief: as §2
MCF7 [12] = assay: Induction of apoptosis in human MCF7 cells assessed as early apoptotic cells at 11.2 ug/ml after 48 hrs by Annexin-V-FITC/propidium iodide staining based flow cytometry (reference value: 8.16%); type: functional; method in brief: as §2
MCF7 [13] = assay: Induction of apoptosis in human MCF7 cells assessed as late apoptotic cells at 11.2 ug/ml after 48 hrs by Annexin-V-FITC/propidium iodide staining based flow cytometry (reference value: 15.6%); type: functional; method in brief: as §2
MCF7 [14] = assay: Induction of apoptosis in human MCF7 cells assessed as necrotic cells at 11.2 ug/ml after 48 hrs by Annexin-V-FITC/propidium iodide staining based flow cytometry (reference value: 5.79%); type: functional; method in brief: as §2
MCF7 [15] = assay: Cell cycle arrest in human MCF7 cells assessed as accumulation at G2 phase at 7.5 ug/ml after 48 hrs by propidium iodide staining based flow cytometry (reference value: 13.24%); type: functional
MCF7 [16] = assay: Cell cycle arrest in human MCF7 cells assessed as accumulation at S phase at 7.5 ug/ml after 48 hrs by propidium iodide staining based flow cytometry (reference value: 26.04%); type: functional
MCF7 [17] = assay: Cell cycle arrest in human MCF7 cells assessed as accumulation at G1 phase at 7.5 ug/ml after 48 hrs by propidium iodide staining based flow cytometry (reference value: 68.58%); type: functional
MCF7 [18] = assay: Cell cycle arrest in human MCF7 cells assessed as accumulation at G2 phase at 11.2 ug/ml after 48 hrs by propidium iodide staining based flow cytometry (reference value: 13.24%); type: functional
MCF7 [19] = assay: Cell cycle arrest in human MCF7 cells assessed as accumulation at S phase at 11.2 ug/ml after 48 hrs by propidium iodide staining based flow cytometry (reference value: 26.04%); type: functional
MCF7 [20] = assay: Cell cycle arrest in human MCF7 cells assessed as accumulation at G1 phase at 11.2 ug/ml after 48 hrs by propidium iodide staining based flow cytometry (reference value: 68.58%); type: functional
[21] = Antioxidant activity assessed as ferric ion reduction by measuring FeSO4 equivalents reducing Fe3+-TPTZ to Fe2+-TPTZ at 5 ug/ml after 25 mins by FRAP assay; type: functional
Method in brief: (§3)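 FRAP reagent: 10 mM TPTZ in 40 mM HCl, 20 mM FeCl3·6H2O and 300 mM acetate buffer pH 3.6 (1:1:10). 20 µl sample (tested 5 to 100 µg/ml) mixed with 150 µl reagent, incubated 37°C for 25 min, absorbance at 593 nm. Values as µM FeSO4·7H2O equivalents from calibration curve; ascorbic acid as standard.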

[22] = Antioxidant activity assessed as ferric ion reduction by measuring FeSO4 equivalents reducing Fe3+-TPTZ to Fe2+-TPTZ at 10 ug/ml after 25 mins by FRAP assay; type: functional; method in brief: as §3
[23] = Antioxidant activity assessed as ferric ion reduction by measuring FeSO4 equivalents reducing Fe3+-TPTZ to Fe2+-TPTZ at 20 ug/ml after 25 mins by FRAP assay; type: functional; method in brief: as §3
[24] = Antioxidant activity assessed as ferric ion reduction by measuring FeSO4 equivalents reducing Fe3+-TPTZ to Fe2+-TPTZ at 40 ug/ml after 25 mins by FRAP assay; type: functional; method in brief: as §3
[25] = Antioxidant activity assessed as ferric ion reduction by measuring FeSO4 equivalents reducing Fe3+-TPTZ to Fe2+-TPTZ at 80 ug/ml after 25 mins by FRAP assay; type: functional; method in brief: as §3
[26] = Antioxidant activity assessed as ferric ion reduction by measuring FeSO4 equivalents reducing Fe3+-TPTZ to Fe2+-TPTZ at 100 ug/ml after 25 mins by FRAP assay; type: functional; method in brief: as §3
[27] = Antioxidant activity assessed as DPPH radical scavenging activity incubated for 30 mins under dark condition by spectrophotometric method; type: functional
Method in brief: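 Test compounds dissolved in DMSO; 20 µl sample mixed with 250 µl DPPH in methanol (working solution diluted from 0.5 mM methanolic stock to absorbance […] at 517 nm). Kept 30 min at room temperature in dark, absorbance read at 517 nm against compound-free control; ascorbic acid standard. Triplicates; % inhibition from control vs sample absorbance; IC50 reported.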

Row | Compound | IC50 (MCF7 [1]) | IC50 (HepG2) | IC50 (SW480) | Activity [21] | Activity [22] | Activity [23] | Activity [24] | Activity [25] | Activity [26] | IC50 [27] | also measured
1 | Nc1nc(N2CCSCC2)sc1C(=O)c1cc2ccccc2oc1=O | 7.5 µg/mL (≈ 20.1 µM) | 16.9 µg/mL (≈ 45.3 µM) | 13 µg/mL (≈ 34.8 µM) | 76.3 µMequiv | 86.3 µMequiv | 148 µMequiv | 266 µMequiv | 455 µMequiv | 564 µMequiv | 23.9 µg/mL (≈ 64 µM) | Activity (MCF7 [2]): Dose-dependent effect; Activity (MCF7 [3]): 54.1%; Activity (MCF7 [4]): 4.65%; Activity (MCF7 [5]): 19.2%; Activity (MCF7 [6]): 18.3%; Activity (MCF7 [7]): 51.5%; Activity (MCF7 [8]): 5.15%; Activity (MCF7 [9]): 19.2%; Activity (MCF7 [10]): 24.2%; Activity (MCF7 [11]): 39.2%; Activity (MCF7 [12]): 5.9%; Activity (MCF7 [13]): 41.7%; Activity (MCF7 [14]): 13.2%; Activity (MCF7 [15]): 8.28%; Activity (MCF7 [16]): 16.79%; Activity (MCF7 [17]): 83.98%; Activity (MCF7 [18]): 6.44%; Activity (MCF7 [19]): 9.08%; Activity (MCF7 [20]): 89.83%
2 | Nc1nc(N2CCSCC2)sc1C(=O)c1cc2cc(Br)ccc2oc1=O | 12.5 µg/mL (≈ 27.6 µM) | 29.7 µg/mL (≈ 65.7 µM) | 44.5 µg/mL (≈ 98.4 µM) | 57 µMequiv | 70.5 µMequiv | 78.5 µMequiv | 94.3 µMequiv | 164 µMequiv | 171 µMequiv | 27.7 µg/mL (≈ 61.2 µM) | –
3 | Nc1nc(N2CCOCC2)sc1C(=O)c1cc2cc(Br)ccc2oc1=O | 14.6 µg/mL (≈ 33.5 µM) | 19.3 µg/mL (≈ 44.2 µM) | 48.7 µg/mL (≈ 112 µM) | 76.5 µMequiv | 84.3 µMequiv | 110 µMequiv | 162 µMequiv | 212 µMequiv | 248 µMequiv | 34.6 µg/mL (≈ 79.3 µM) | –
